According to ChEMBL document CHEMBL2086296, “Synthesis of novel quinoline-2-one based chalcones of potential anti-tumor activity” (Eur J Med Chem, 2012):

Key:
SF-268 = test: Cytotoxicity against human SF268 cells after 24 hrs by SRB assay; assay type: cell-based; conditions: sf-268, 24 h
Outline: (§1)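 NCI 60-cell screen. Cells grown in RPMI 1640 with 5% FBS and 2 mM L-glutamine, seeded at 5,000–40,000 cells/well, preincubated 24 h at 37 °C in 5% CO2. Drug stock in DMSO, diluted in medium with gentamicin; five final concentrations, 100, 10, 1.0, 0.1 and […]. Time-zero plates were TCA-fixed. Protein read by SRB staining; GI50, TGI and LC50 taken relative to time-zero.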

CAKI-1 [1] = test: (§2) Cytotoxicity against human CAKI-1 cells after 24 hrs by SRB assay; assay type: cell-based; conditions: caki-1, 24 h; outline: as §1
SK-MEL-28 = test: Cytotoxicity against human SK-MEL-28 cells after 24 hrs by SRB assay; assay type: functional; conditions: SK-MEL-28, 24 h
Outline: (§3)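 NCI 60-line screen. Cells in RPMI 1640 with 5% FBS and 2 mM L-glutamine, seeded at 5,000–40,000 cells/well by doubling time, then incubated 24 h at 37 °C, 5% CO2 before dosing. Time-zero plates fixed with TCA at drug addition. DMSO stocks diluted in medium with gentamicin to five concentrations, […]. Protein read by SRB staining. GI50, TGI and LC50 derived relative to control and time-zero.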

HOP-92 = test: Cytotoxicity against human HOP92 cells after 24 hrs by SRB assay; assay type: functional; conditions: HOP-92, 24 h; outline: as §3
A549 [2] = test: (§4) Cytotoxicity against human A549 cells after 24 hrs by SRB assay; assay type: cell-based; conditions: a549, 24 h; outline: as §1
HCT-116 [3] = test: (§5) Cytotoxicity against human HCT116 cells after 24 hrs by SRB assay; assay type: functional; conditions: HCT-116, 24 h; outline: as §3
UACC-257 [4] = test: (§6) Cytotoxicity against human UACC257 cells after 24 hrs by SRB assay; assay type: functional; conditions: UACC-257, 24 h
Outline: (§7)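 NCI 60-cell screen. Cells are grown in RPMI 1640 with 5% FBS and 2 mM L-glutamine and seeded at 5,000–40,000 cells/well according to doubling time. They are preincubated 24 h at 37 °C in 5% CO2, and Tz plates are TCA-fixed at drug addition. Drug stock is in DMSO, diluted in medium with gentamicin, and tested at five concentrations (100, 10, 1.0, 0.1, […]). Protein is read by SRB staining. GI50, TGI and LC50 are derived relative to time-zero and control wells.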

SK-MEL-2 [5] = test: (§8) Cytotoxicity against human SK-MEL-2 cells after 24 hrs by SRB assay; assay type: functional; conditions: SK-MEL-2, 24 h; outline: as §3
OVCAR-3 [6] = test: (§9) Cytotoxicity against human OVCAR3 cells after 24 hrs by SRB assay; assay type: functional; conditions: OVCAR-3, 24 h; outline: as §3
SN12C = test: Cytotoxicity against human SN12C cells after 24 hrs by SRB assay; assay type: functional; outline: as §3
UACC-257 [7] = test: as §6; assay type: cell-based; conditions: uacc-257, 24 h
Outline: (§10)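 NCI 60-cell-line screen: cells grown in RPMI 1640 with 5% FBS and 2 mM L-glutamine, seeded at 5,000–40,000 cells/well by doubling time, and preincubated 24 h at 37 °C in 5% CO2. Time-zero plates were TCA-fixed. DMSO stocks were diluted in medium with gentamicin to five concentrations (100, 10, 1.0, 0.1, […]). Protein was read by SRB, and GI50, TGI and LC50 were derived against time-zero.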

MDA-MB-468 = test: Cytotoxicity against human MDA-MB-468 cells after 24 hrs by SRB assay; assay type: functional; conditions: MDA-MB-468, 24 h; outline: as §3
OVCAR-3 [8] = test: as §9; assay type: cell-based; conditions: ovcar-3, 24 h; outline: as §1
CAKI-1 [9] = test: as §2; assay type: functional; conditions: CAKI-1, 24 h; outline: as §3
NCI-H23 [10] = test: (§11) Cytotoxicity against human NCI-H23 cells after 24 hrs by SRB assay; assay type: functional; conditions: NCI-H23, 24 h; outline: as §3
SW-620 = test: Cytotoxicity against human SW620 cells after 24 hrs by SRB assay; assay type: functional; conditions: SW-620, 24 h; outline: as §7
NCI-H23 [11] = test: as §11; assay type: cell-based; conditions: nci-h23, 24 h; outline: as §1
SK-MEL-2 [12] = test: as §8; assay type: cell-based; conditions: sk-mel-2, 24 h; outline: as §1
Mus musculus = test: Acute toxicity in athymic nude mouse assessed as weight loss up to 400 mg/kg, ip after 2 weeks; assay type: organism-based; parameters: dose 400 mg/kg, route intraperitoneal; conditions: in vivo, 336 h
Outline: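 Single ip injection in athymic nude mice, one mouse per dose at 400, 200 and 100 mg/kg, dosed at 0.1 mL/10 g body weight, with feed and water ad libitum. Animals observed for 2 weeks and sacrificed on >20% body weight loss or other signs of significant toxicity. If all three were sacrificed, 50, 25 and 12.5 mg/kg were tested next.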

NCI-H226 = test: Cytotoxicity against human NCI-H226 cells after 24 hrs by SRB assay; assay type: functional; conditions: NCI-H226, 24 h; outline: as §3
SF-539 = test: Cytotoxicity against human SF539 cells after 24 hrs by SRB assay; assay type: cell-based; conditions: sf-539, 24 h; outline: as §1
A549 [13] = test: as §4; assay type: functional; conditions: A549, 24 h; outline: as §3
HCT-116 [14] = test: as §5; assay type: cell-based; conditions: hct-116, 24 h; outline: as §1
OVCAR-4 = test: Cytotoxicity against human OVCAR4 cells after 24 hrs by SRB assay; assay type: cell-based; conditions: ovcar-4, 24 h; outline: as §1
UACC-62 = test: Cytotoxicity against human UACC62 cells after 24 hrs by SRB assay; assay type: cell-based; conditions: uacc-62, 24 h; outline: as §10
HCC 2998 = test: Cytotoxicity against human HCC2998 cells after 24 hrs by SRB assay; assay type: cell-based; conditions: hcc 2998, 24 h; outline: as §1

SMILES: O=C(/C=C/c1cc2ccccc2[nH]c1=O)/C=C/c1cc2ccccc2[nH]c1=O
- LC50 (SF-268): > 100 µM
- LC50 (CAKI-1 [1]): > 100 µM
- GI50 (SK-MEL-28): 4.96 µM
- TGI (SK-MEL-28): > 100 µM
- GI50 (HOP-92): > 100 µM
- TGI (HOP-92): > 100 µM
- LC50 (A549 [2]): > 100 µM
- GI50 (HCT-116 [3]): 131 nM
- TGI (HCT-116 [3]): 299 nM
- GI50 (UACC-257 [4]): 1980 nM
- TGI (UACC-257 [4]): 4.79 µM
- GI50 (SK-MEL-2 [5]): > 100 µM
- TGI (SK-MEL-2 [5]): > 100 µM
- GI50 (OVCAR-3 [6]): 4.2 µM
- TGI (OVCAR-3 [6]): > 100 µM
- GI50 (SN12C): 2660 nM
- TGI (SN12C): > 100 µM
- LC50 (UACC-257 [7]): > 100 µM
- GI50 (MDA-MB-468): 1580 nM
- TGI (MDA-MB-468): 4.39 µM
- LC50 (OVCAR-3 [8]): > 100 µM
- GI50 (CAKI-1 [9]): 2360 nM
- TGI (CAKI-1 [9]): > 100 µM
- GI50 (NCI-H23 [10]): 2420 nM
- TGI (NCI-H23 [10]): 87.7 µM
- GI50 (SW-620): 1000 nM
- TGI (SW-620): 3.92 µM
- LC50 (NCI-H23 [11]): > 100 µM
- LC50 (SK-MEL-2 [12]): > 100 µM
- Activity (Mus musculus): Non-toxic
- GI50 (NCI-H226): 2770 nM
- TGI (NCI-H226): 8.01 µM
- LC50 (SF-539): > 100 µM
- GI50 (A549 [13]): 764 nM
- LC50 (HCT-116 [14]): > 100 µM
- LC50 (OVCAR-4): > 100 µM
- LC50 (UACC-62): > 100 µM
- LC50 (HCC 2998): 5.25 µM
